# Assays:
# [1] = tested on: L1210; assay: Cytotoxicity against mouse L1210 cells after 2 days; format: functional, cell-based; settings: L1210, 48 h
# Outline: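 Cells were incubated with the compounds at 37 °C for two days, then counted on a Coulter counter. IC50 is the concentration that inhibits cell proliferation by 50%.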
# [2] = tested on: FM3A; assay: Cytotoxicity against mouse FM3A0 cells after 2 days; format: functional, cell-based; settings: 48 h
# [3] = Cytotoxicity against human Molt4/C8 cells after 2 days; settings: MOLT-4, 48 h
# [4] = tested on: HeLa; assay: Cytotoxicity against human HeLa cells after 2 days; format: functional, cell-based; settings: 48 h
# [5] = Inhibition of bovine tubulin polymerization; design: species or system Bos taurus
# Outline: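 Purified bovine brain tubulin (10 μM) in glutamate buffer was preincubated with varying compound concentrations at 30 °C, then cooled to 0 °C. GTP was added and the mixture warmed to 30 °C in a recording spectrophotometer. Assembly was followed by turbidity.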
# [6] = species: Bos taurus; assay: Displacement of [3H]colchicine from bovine tubulin at 5 uM
# Outline: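 Reaction mixtures held 1 μM bovine brain tubulin, 5 μM [3H]colchicine and 5 μM test compound. Inhibition of radiolabelled colchicine binding to tubulin is expressed as percent inhibition.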
# [7] = tested on: K562; assay: Cell cycle arrest in human K562 cells assessed as accumulation at G1 phase at 26 nM after 24 hrs by flow cytometry; format: functional
# Outline: (§1)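 K562 leukaemia cells were cultured for 24 h with compound at one fixed concentration. DNA content per cell was measured by the standard propidium iodide procedure and flow cytometry. Proportions of cells in the sub-G0–G1 (apoptotic), G0–G1, S and G2–M peaks were compared with an untreated control.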
# [8] = tested on: K562; assay: Cell cycle arrest in human K562 cells assessed as accumulation at S phase at 26 nM after 24 hrs by flow cytometry; format: functional; outline: as §1
# [9] = tested on: K562; assay: Cell cycle arrest in human K562 cells assessed as accumulation at G2 phase at 26 nM after 24 hrs by flow cytometry; format: functional; outline: as §1
# [10] = tested on: K562; assay: Cell cycle arrest in human K562 cells assessed as accumulation at sub-G0/G1 phase at 26 nM after 24 hrs by flow cytometry; format: functional; outline: as §1
structure (smiles),measurement,setting,value
COc1ccc2c(C)c(C(=O)c3cc(OC)c(OC)c(OC)c3)oc2c1,IC50,[1],24 nM
same,IC50,[2],27 nM
same,IC50,[3],19 nM
same,IC50,[4],3.2 nM
same,IC50,[5],550 nM
same,Activity,[6],97%
same,Activity,[7],2.19%
same,Activity,[8],16.62%
same,Activity,[9],81.19%
same,Activity,[10],4.9%

# Reference: ChEMBL document CHEMBL1152591, “Design, synthesis and structure-activity relationship of 2-(3',4',5'-trimethoxybenzoyl)-benzo[b]furan derivatives as a novel class of inhibitors of tubulin polymerization” (Bioorg Med Chem, 2009)
